# Results gathered from unrelated publications.
Structure (SMILES),method,matrix,time,pH,temperature,notes,kinetic solubility
COC(=O)[C@H](Cc1c[nH]cn1)NC(=O)CN(CC(=O)O)Cc1ccccc1,,PBS,24 h,pH 7.4,,,154 µM
CC(=O)Nc1cc(Nc2cc(NC3CC3)n3ncc(C#N)c3n2)ccc1N1CCC[C@H](O)C1,shake flask,PBS,24 h,pH 7.4,22 °C,,37 µg/mL
CCCC#Cc1ccc([C@@H](CO)C(=O)N[C@H](C)c2ccccc2)cc1,,PBS,,pH 7.4,,,7.4 µM
Cc1cc(Nc2ccc(S(F)(F)(F)(F)F)cc2)n2ccnc2n1,,simulated gastric fluid,,pH 2,,acidic,> 285 µM
O=C(O)CN(CCCc1ccccc1)CC(=O)N[C@H](CO)Cc1c[nH]cn1,,PBS,24 h,pH 7.4,,,180 µM
CCCCOC(=O)NS(=O)(=O)c1sc(CC(C)C)cc1-c1ccc(OC(F)(F)F)c(Cn2ccnc2)c1,,aqueous buffer,,pH 7.4,37 °C,,52 µM
Cc1cc(Nc2ccc(C(F)(F)F)cc2)c2ccccc2n1,,PBS,,pH 6.5,,,83 µM
CN[C@@H]1CCCN(c2ccc(Nc3cc(NC4CC4)n4ncc(C#N)c4n3)cc2NC(C)=O)C1,shake flask,PBS,24 h,pH 7.4,22 °C,,52 µg/mL
CCc1cnc2c(c1)[C@@H](N1CCOc3c(cc(Cn4ccnc4)cc3-c3cn(C)nc3C(F)(F)F)C1=O)CCC2,,PBS,1 h,pH 7.4,,,74 µM
CC(=O)Nc1cc(Nc2cc(NC3CC3)n3ncc(C#N)c3n2)ccc1N(C)CC1COC1,shake flask,PBS,24 h,pH 7.4,22 °C,,0.2 µg/mL
CC[C@H](NC(=O)[C@H](CS(=O)(=O)CC1CC1)N[C@@H](c1ccc(F)cc1)C(F)(F)F)C(=O)C(=O)NC1CC1,,PBS,,pH 7.4,,,223 µM
CC(=O)Nc1cc(Nc2cc(NC3CC3)n3ncc(C#N)c3n2)ccc1N(C)C[C@@H]1CCCN1,shake flask,PBS,24 h,pH 7.4,22 °C,,68 µg/mL
CCOC(=O)NS(=O)(=O)c1sc(CC(C)C)cc1-c1ccc2c(c1)CN(C)C(=O)C2,,aqueous buffer,,pH 7.4,37 °C,,61 µM
Fc1ccc(Nc2c(-c3ccccn3)nc3ccc(C4CC4)cn23)cc1,,aqueous buffer,24 h,,,,3 µM
COC(=O)CN(CC(=O)N[C@@H](Cc1c[nH]cn1)C(=O)OC)Cc1ccccc1,,PBS,24 h,pH 7.4,,,191 µM
C=CC(=O)Nc1cc(Nc2nccc(Nc3cc(Cl)c(F)cc3C(C)(C)O)n2)c(OC)cc1N1CC[C@@H](N(C)C)C1,,aqueous buffer,,pH 7.4,,,616 µM
CCC(=O)Nc1cc(Nc2cc(NC3CC3)n3ncc(C#N)c3n2)ccc1N1CCC[C@@H](NC)C1,shake flask,PBS,24 h,pH 7.4,22 °C,,65 µg/mL
CNC(=O)[C@H](Cc1c[nH]cn1)NC(=O)CN(CCCc1ccccc1)CC(=O)O,,PBS,24 h,pH 7.4,,,170 µM
CCCCOC(=O)NS(=O)(=O)c1sc(CC(C)C)cc1-c1ccc2c(c1)CN(C(C)=O)CC2,,aqueous buffer,,pH 7.4,37 °C,,31 µM
O=C(O)CN(CCCc1ccccc1)CC(=O)N[C@@H](Cc1c[nH]cn1)C(=O)NCc1ccccc1,,PBS,24 h,pH 7.4,,,179 µM
CN[C@H]1CCN(c2ccc(Nc3cc(NC4CC4)n4ncc(C#N)c4n3)cc2NC(C)=O)C1,shake flask,PBS,24 h,pH 7.4,22 °C,,49 µg/mL
